In series [1] the test system is T47D. Kind of series: Selectivity ratio EC50 for human H1299 cells over EC50 for human T47D cells. In kind it is functional.
In series [2] the test system is NCI-H1299. The experiment in a line: Induction of apoptosis in human H1299 cells assessed as caspase activation. In kind it is functional, cell-based. In short, it runs like this:
(§1)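 Cell- and caspase-based HTS assay in human breast cancer T47D and human non-small cell lung cancer H1299 cells. Caspase-3 activation was read with fluorescent caspase-3 substrates and reported as EC50. Data are the mean of three or more experiments ± SEM.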

The subject of series [3] is T47D. Kind of series: Induction of apoptosis in human T47D cells assessed as caspase activation. In kind it is functional, cell-based. In outline: as §1
Series [4] in a line: Inhibition of tubulin polymerization.
A short description of series [5]: Ratio of AUC in brain to plasma in mouse at 2.5 mg/kg, iv. In kind it is ADME, organism-based. Set-up: dose 2.5 mg/kg, route intravenous. To be noted: brain and plasma, read-out: Ratio AUC. In outline:
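Mice got a single intravenous dose. Compound levels in plasma from blood samples and in homogenized whole brain were determined by LC–MS/MS. Brain/plasma ratio was calculated from the areas under the concentration–time curves.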

By EC50 is commonly meant the concentration giving half of the maximal effect. Regarding `COc1ccc(N(C)c2nc(C)nc3ccc(NC(C)=O)cc23)cc1`, the Selectivity ratio in series [1] worked out at 1.5. For the same compound, the EC50 came to 1400 nM in series [2] and 960 nM in series [3].

For orientation: IC50 means the concentration needed to halve the response being measured. As to `COc1ccc(N(C)c2nc(C)nc3cc(N)ccc23)cc1`, half-maximal inhibition in series [4] (IC50) was put at 2000 nM. In addition, the Selectivity ratio in series [1] was found to be 0.73. Besides, the 50% effective concentration (EC50) turned out to be 570 nM in series [2] and 780 nM in series [3].

In the case of `COc1ccc(N(C)c2nc(C)nc3cc(N=[N+]=[N-])ccc23)cc1`, the Selectivity ratio in series [1] was 1.2. For the same compound, the concentration giving a half-maximal response (EC50) worked out at 130 nM in series [2] and 110 nM in series [3].

In the case of `COc1ccc(N(C)c2nc(C)nc3ncccc23)cc1`, in series [1], the Selectivity ratio worked out at 1.4. The concentration for a half-maximal effect (EC50) came out at 21 nM in series [2] and 15 nM in series [3]. In addition, the Kp in series [5] came to 1.8.

As to `COc1ccc(N(C)c2nc(C)nc3ccc([N+](=O)[O-])cc23)cc1`, the Selectivity ratio in series [1] came out at 0.33. Moreover, the concentration giving a half-maximal response (EC50) in series [2] was 130 nM; in series [3] it was 400 nM.

For `COc1ccc(N(C)c2nc(C)nc3cc([N+](=O)[O-])ccc23)cc1`, the Selectivity ratio in series [1] came to 2. The EC50 in series [2] and in series [3] was > 10000 nM throughout.

Turning to `COc1ccc(N(C)c2nccc3ccccc23)cc1`, inhibition in series [4] was half-maximal at 400 nM (IC50). The Selectivity ratio in series [1] is given as 2. For the same compound, the values for the EC50 in series [2] and in series [3] were 960 nM and 600 nM, respectively.

For the compound `COc1ccc(N(C)c2ccnc3ccccc23)cc1`, the Selectivity ratio in series [1] came out at 2. Further, the EC50 in series [2] was determined as 26 nM; in series [3], 21 nM. In addition, in series [5], the Kp came out at 9.2.

On to `COc1ccc(N(C)c2nnnc3ccccc23)cc1`, for which, in series [1], the Selectivity ratio was found to be 2. Also, the EC50 in series [2] was 45 nM; in series [3], 17 nM.

As for `COc1ccc(N(C)c2nc(C)nc3nccnc23)cc1`, the Selectivity ratio in series [1] is 1.2. The concentration giving a half-maximal response (EC50) in series [2] was found to be 36 nM; in series [3], 29 nM. Moreover, the Kp in series [5] was 2.1.

Turning to `COc1ccc(N(C)c2nc(C)nc3cccc(OC)c23)cc1`, 400 nM corresponded to half-maximal inhibition in series [4] (IC50). In series [1], the Selectivity ratio is 2. In addition, the EC50 in series [2] stood at 8 nM; in series [3] it was 4 nM.

Regarding `COc1ccc(N(C)c2nc(C)nc3ccc(N)cc23)cc1`, the Selectivity ratio in series [1] turned out to be 2. Besides, the results for the EC50 in series [2] and in series [3] were 14 nM and 8 nM, respectively. In series [5], the Kp was determined as 3.6.

On to `COc1ccc(N(C)c2nc(C)nc3ccc(N(C)C)cc23)cc1`, for which the Selectivity ratio in series [1] is 3.1. Also, the values for the EC50 in series [2] and in series [3] were 1400 nM and 450 nM, respectively.

With `COc1ccc(N(C)c2nc(C)nc3ccccc23)cc1` [VERUBULIN], in series [4], it took 2000 nM to reach half-maximal inhibition (IC50). For the same compound, the concentration giving a half-maximal response (EC50) in series [2] came out at 7 nM.
